D1 mod – D1 CRE-luciferase signal change, two-sided – cell-based, HEK293 D1, dopamine EC30, D1 allosteric modulator project, primary screen. dopamine EC30 potentiation; actives deviate in either direction. B-score at 10 µM. hit rate 5.9% among 58,000. AID 641, 2007;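 active = luminescence count or its row- and column-corrected plate score outside the 99.7% band of the plate's sample wells, on either side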
M1 ag – M1 muscarinic receptor agonists, primary screen, CHO-M1 cells, Fluo-4 calcium, agonist mode. hit rate 3% among 64,000. Muscarinic acetylcholine receptor M1. Fluo-4 calcium fluorescence; stronger effect = higher value. B-score at 10 µM;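 active = fluorescence rise, raw or as B-score row- and column-corrected plate score, outside the 99.7% band of its plate's samples, either direction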
S1P1 ag pot – S1P1 agonists and agonism potentiators, primary screen, cell-based, primary and confirmation screens, CRE-bla reporter. Sphingosine 1-phosphate receptor 1 (Homo sapiens), P21453. S1P1 CRE-bla cells, forskolin, beta-lactamase FRET, potentiator mode; S1P1 agonist co-added at EC20, 2 nM; 100% = saturating reference agonist, 0% = basal. activation, % at 9.5 µM. hit rate 0.57% among 56,000. AID 449, 2006;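 active = activation above a cutoff set at the mean activation of all tested compounds plus 3 SD, cut at about 54% in these data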;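 also: forskolin at 4 µM as EC80 and the EC20 agonist is SEW2871; 100% = SEW2871 at its EC100 plus forskolin at EC80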
Target sequence (P21453 whole entry, looked up): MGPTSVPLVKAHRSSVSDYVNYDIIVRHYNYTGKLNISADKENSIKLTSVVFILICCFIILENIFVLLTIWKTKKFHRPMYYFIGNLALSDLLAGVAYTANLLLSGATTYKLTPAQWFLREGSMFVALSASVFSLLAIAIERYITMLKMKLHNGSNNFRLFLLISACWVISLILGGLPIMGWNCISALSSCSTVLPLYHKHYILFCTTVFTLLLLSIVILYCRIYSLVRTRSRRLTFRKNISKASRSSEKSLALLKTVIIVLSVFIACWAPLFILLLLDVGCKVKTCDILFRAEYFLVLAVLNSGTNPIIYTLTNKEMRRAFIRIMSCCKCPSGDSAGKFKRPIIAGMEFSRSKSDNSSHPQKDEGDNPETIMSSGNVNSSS
M1 antagonist – antagonists of rat M1 muscarinic receptor; Muscarinic acetylcholine receptor M1 (Rattus norvegicus), P08482; CHO-M1 cells, Fluo-4 calcium, ACh EC80 antagonist mode; stronger effect = lower value; B-score at 10 µM; hit rate 3.4% among 64,000;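 active = calcium fluorescence response, raw or row-and-column corrected B-score, differing from the plate sample mean either way at a set confidence level, mostly lower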
S1P3 ag – human S1P3 receptor agonists, primary screen, cell-based, primary and confirmation, NFAT-BLA reporter; Sphingosine 1-phosphate receptor 3 (Homo sapiens), Q99500; S1P3 NFAT-BLA reporter cells, agonism, FRET ratio; relative to 1 µM S1P, basal subtracted; activation, % at 4.5 µM; hit rate 0.1% among 60,000; AID 373, 2006;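 active = activation above the screen-wide mean plus 3 SD, cut at about 4.5% in these data, passing the limit was not always enough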
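Measure – % activation relative to 1 µM S1P (100%), per plate · System – stable CHO line with human S1P3, Gα16, NFAT-BLA reporter · Timing – cells plated overnight, compound 4 h 37 °C, substrate 2 h RT · Technique – fluorescent BLA substrate, ex 405 nm, em 460/535 nm ratio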
M1 antag confirm – rat M1 muscarinic receptor antagonists, confirmation, CHO cells, Fluo-4 calcium, duplicate. ACh EC80 antagonism; stronger effect = lower value. hit rate 43% among 1,700. shares compounds with M1 antagonist. calcium response (max-min fluorescence) at 10 µM;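 active = calcium response below the same-plate mean of wells given acetylcholine alone at its 80%-effect dose, minus 3 SD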;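 also: raw fluorescence intensity difference in arbitrary instrument units and not normalized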
mGluR4 antag – human mGluR4 response to M1 antagonist hits, M1 allosteric modulator project, cell-based, antagonist mode, secondary assay 1; hit rate 0.9% among 1,700; fluorescence response (max-min) at 10 µM; CHO-mGluR4 calcium flux, Fluo-4 fluorescence, glutamate EC80; stronger effect = lower value; shares compounds with M1 antagonist;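 active = fluorescence response below the plate's average for near-maximal glutamate wells, less 3 SD of those wells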;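 also: raw unnormalized fluorescence span taken in the window right after glutamate addition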
* hit, by the source's call; / = not tested or not shown. This is a sample that favours compounds with a hit; in the whole collection about 11% have one here.

SMILES	D1 mod	M1 ag	S1P1 ag pot	M1 antagonist	S1P3 ag	M1 antag confirm	mGluR4 antag
CCCCn1cnc2sc3c(c2c1=N)CCCC3	-0.92	-0.66	3	-2.5*	-2	580	221
Cc1ccc(CNS(=O)(=O)c2ccc(C(C)(C)C)cc2)n1C	0.22	0.22	/	-0.5	-1	/	/
OC(Cn1cccn1)c1ccccc1 (stereo not given)	0.27	0.46	6	0.46	-1	/	/
CNc1ccccc1-c1nc2ccccc2n(C)c1=O	/	-0.24	-6	-0.15	-2	/	/
COc1ccccc1C(=O)N(Cc1ccco1)C1CCS(=O)(=O)C1 (stereo not given)	0.47	-1.2	8	0.18	0	/	/
O=C(Cn1nnc(-c2cccc(C(F)(F)F)c2)n1)N1CCOCC1	-1.7	-0.77	/	-2.1*	0	661	182
O=C(Nc1ccc2snnc2c1)N1CCOCC1	/	-1.4	1	-2.4*	0	599	208
N#Cc1nc(-c2ccco2)oc1NCc1cccnc1	2.3	-0.36	-41	0.3	0	/	/
Cc1nn(C)c(C)c1S(=O)(=O)N1CCCC(C(=O)N2CCN(c3ccccc3)CC2)C1 (stereo not given)	-0.19	-0.74	5	-2.3*	-1	617	257
CC(=O)Nc1c2c(nn1-c1ccc(C)cc1C)CSC2	-1.4	-0.31	-19	-1.9*	0	641	259
CCOC(=O)c1cnn2c(C)cc(-c3ccc(F)cc3)nc12	-0.72	-0.83	-35	0.81	-2	/	/
Cc1ccc(C2/C(=C(\O)c3c(C)nc4ccccn34)C(=O)C(=O)N2CCCN2CCOCC2)o1 (stereo not given)	0.024	-0.37	2	0.28	-1	/	/
Cc1onc(-c2ccccc2Cl)c1C(=O)N1CCN(c2cccc(Cl)c2)CC1	/	0.49	29	-0.064	-1	/	/
COc1ccc(-c2noc(CSc3nc4ccccc4c(=O)n3-c3ccccc3)n2)cc1OC	/	0.0052	/	-3.9*	-1	671	235
COc1cccc(C(=O)Nc2cc(=O)n(C)c(=O)n2C)c1OC	-0.28	-0.46	-16	-3.8*	-1	651	238
CCCCOc1ccccc1NC(=O)CC1SC(=NCC)N(CC)C1=O (stereo not given)	/	1.5	5	-2.8*	-1	575	232
O=C(CSc1nnc(-c2ccc(S(=O)(=O)N3CCCC3)cc2)o1)NCc1ccco1	-0.53	-0.13	7	-0.51	-1	/	/
Cc1ccccc1-n1c(SCc2ccccn2)nc2n[nH]c(C)c2c1=N	2.3	-0.44	-22	-0.9	0	/	/
COc1ccc(Nc2nc(N3CCCC3)nc3ccccc23)c(OC)c1	-3.1	-0.69	-82	-8.1*	0	342*	188
C=CCc1ccccc1OCC(O)CN1CCN(c2ccc(C)cc2)CC1 (stereo not given)	/	-0.065	-8	0.66	-1	/	/
CC1(C)NC(=O)N(CC(O)COc2ccccc2C(=O)N2CCCCC2)C1=O (stereo not given)	0.12	-0.18	6	0.5	-1	/	/
CNCc1cc2ccc(C)cc2[nH]c1=O	0.23	0.078	-5	-0.7	0	/	/
CC1(C)Cc2c(C#N)c(NCc3ccco3)nc(-c3ccco3)c2CO1	/	-0.11	-57	0.26	2	/	/
Cc1ccc2occ(CN3CCN(c4ccccc4)CC3)c(=O)c2c1	-0.16	1.1	-6	-3.4*	0	508*	223
Cc1cc(C(=O)N2CCN(C(c3ccccc3)c3ccccc3)CC2)on1	/	-0.0029	88*	-1.3*	0	361*	241
SMILES	D1 mod	M1 ag	S1P1 ag pot	M1 antagonist	S1P3 ag	M1 antag confirm	mGluR4 antag
CCOC(=O)c1sc(NC(=O)CN2CCCC2)c(C(=O)OCC)c1C	0.63	0.43	-6	0.86	-1	/	/
Cn1c(=O)[nH]c(=O)c2c1nc(Br)n2CCC(=O)c1ccccc1	1.8	0.073	-11	-0.41	0	/	/
COc1ccc(-c2nnc3n2N=C(c2cccc(Br)c2)CS3)cc1OC	1.3	0.045	-34	1.3	-1	/	/
CCCC1(C(=O)OCC)NC(c2ccc(N(C)C)cc2)C2C(=O)N(c3ccccc3)C(=O)C21 (stereo not given)	-0.73	1.5	3	-0.19	-1	/	/
CCc1ccc(-c2nc(CN3CCC(C(=O)N4CCN(c5ccccc5)CC4)CC3)c(C)o2)cc1	1.4	0.72	22	-2.9*	-2	486*	255
Cc1ccc(S(=O)(=O)Cn2nnnc2C(C(C)C)N2CCSCC2)cc1 (stereo not given)	0.00025	0.74	-4	-2.3*	0	646	240
CN(c1ccccc1)S(=O)(=O)c1ccc(C(=O)OCC(=O)N2CCOCC2)cc1	-0.09	-0.0032	4	-0.078	-1	/	/
Nc1c(C(=O)NC2CCCCC2)nsc1C(=O)OCC(=O)NC1CCCCC1	-1.6	0.33	-15	0.021	0	/	/
O=C1CS/C(=N\C(=O)N2c3ccccc3Sc3ccccc32)N1	-2.1	0.016	-7	-0.076	-1	/	/
COc1ccccc1N1CCN(C(=O)CCCn2c(=O)[nH]c3ccsc3c2=O)CC1	-0.46	-1.4	1	-4.2*	-1	617	222
Cc1cc(C)n(C(=O)CN2C(=O)COc3ccccc32)n1	1.7	1.5	4	0.4	-1	/	/
COc1ccccc1NC(=O)N1CCN(c2cccc(C(F)(F)F)c2)CC1	-0.32	-0.97	20	-0.43	1	/	/
CS(=O)(=O)Nc1cccc(C(=O)CC2(O)C(=O)Nc3ccc(Br)cc32)c1 (stereo not given)	-0.86	0.016	13	0.17	-1	/	/
O=C(Nc1cccc(C(=O)N2CCOCC2)c1)c1cccnc1	-1.2	0.055	-26	-0.54	0	/	/
COC(=O)c1cccc(S(=O)(=O)N2CCCCC2)c1	0.24	0.45	-17	0.73	-2	/	/
COc1ccc(S(=O)(=O)N2CCN(C3CCN(Cc4ccccc4)CC3)CC2)cc1	0.0017	0.81	-2	-11*	-2	189*	211
NCCCC(=O)N1c2ccccc2Sc2ccccc21	-0.61	-0.041	1	-13*	0	59*	244
CCOC(=O)c1[nH]c2ccc(OC)cc2c1NC(=O)CCN1CCC(C)CC1	-0.53	0.26	9	-1.5*	-2	426*	221
